In ChEMBL document CHEMBL2384929, “Synthesis and biological evaluation of fluoro analogues of antimitotic phenstatin” (Bioorg Med Chem, 2013):

Key:
MDA-MB-468 = experiment: Cytotoxicity against human MDA-MB-468 cells assessed as growth inhibition at 10 uM after 48 hrs by SRB assay; format: functional; conditions: MDA-MB-468, 48 h, read-out: GI
Summary of the method: (§1)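 Single-dose NCI 60-cell screen at 10 µM with 48 h exposure and sulforhodamine B read-out. Values are percentage growth per cell line. A summary ratio counts cell lines with 0–50% growth over all cell lines tested.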

NCI/ADR-RES = experiment: Cytotoxicity against human NCI/ADR-RES cells assessed as growth inhibition at 10 uM after 48 hrs by SRB assay; format: functional; conditions: read-out: GI; summary of the method: as §1
PC-3 = experiment: Cytotoxicity against human PC3 cells assessed as growth inhibition at 10 uM after 48 hrs by SRB assay; format: functional; conditions: PC-3, 48 h, read-out: GI; summary of the method: as §1
UO-31 = experiment: Cytotoxicity against human UO31 cells assessed as growth inhibition at 10 uM after 48 hrs by SRB assay; format: functional; conditions: UO-31, 48 h, read-out: GI; summary of the method: as §1
UACC-257 = experiment: Cytotoxicity against human UACC257 cells assessed as growth inhibition at 10 uM after 48 hrs by SRB assay; format: functional; conditions: UACC-257, 48 h, read-out: GI; summary of the method: as §1
SW-620 = experiment: Cytotoxicity against human SW620 cells assessed as growth inhibition at 10 uM after 48 hrs by SRB assay; format: functional; conditions: SW-620, 48 h, read-out: GI; summary of the method: as §1
HCC 2998 = experiment: Cytotoxicity against human HCC2998 cells assessed as growth inhibition at 10 uM after 48 hrs by SRB assay; format: functional; conditions: HCC 2998, 48 h, read-out: GI; summary of the method: as §1
KM12 = experiment: Cytotoxicity against human KM12 cells assessed as growth inhibition at 10 uM after 48 hrs by SRB assay; format: functional; conditions: KM12, 48 h, read-out: GI; summary of the method: as §1
SNB-75 = experiment: Cytotoxicity against human SNB75 cells assessed as growth inhibition at 10 uM after 48 hrs by SRB assay; format: functional; conditions: SNB-75, 48 h, read-out: GI; summary of the method: as §1
HOP-62 = experiment: Cytotoxicity against human HOP62 cells assessed as growth inhibition at 10 uM after 48 hrs by SRB assay; format: functional; conditions: HOP-62, 48 h, read-out: GI; summary of the method: as §1
NCI-H522 = experiment: Cytotoxicity against human NCI-H522 cells assessed as growth inhibition at 10 uM after 48 hrs by SRB assay; format: functional; conditions: NCI-H522, 48 h, read-out: GI; summary of the method: as §1
SR = experiment: Cytotoxicity against human SR cells assessed as growth inhibition at 10 uM after 48 hrs by SRB assay; format: functional; conditions: read-out: GI; summary of the method: as §1
Ovis aries = species: Ovis aries; experiment: Inhibition of sheep brain tubulin assembly at 100 uM by DAPI staining-based fluorescence assay
Summary of the method: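 Tubulin from sheep brain, purified by two assembly–disassembly cycles, at about 2–3 mg/mL in 0.1 M MES, 0.5 mM MgCl2, 1 mM EGTA, 1 mM GTP, pH 6.6. Assembly followed by DAPI fluorescence at 37 °C. Single-point inhibition tested at 100 µM. IC50 is the concentration halving the assembly rate relative to no compound, mean of two experiments, with reference inhibitors run the same day.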

inhibition (Ovis aries): 39%
Structure (SMILES): COc1ccc(C(=O)c2cc(F)c(F)c(OC)c2F)c(OC)c1NC(C)=O
inhibition of growth at 10 µM (MDA-MB-468): 81%
inhibition of growth at 10 µM (NCI/ADR-RES): 55%
inhibition of growth at 10 µM (PC-3): 27%
inhibition of growth at 10 µM (UO-31): 30%
inhibition of growth at 10 µM (UACC-257): 21%
inhibition of growth at 10 µM (SW-620): 37%
inhibition of growth at 10 µM (HCC 2998): 31%
inhibition of growth at 10 µM (KM12): 57%
inhibition of growth at 10 µM (SNB-75): 44%
inhibition of growth at 10 µM (HOP-62): 30%
inhibition of growth at 10 µM (NCI-H522): 83%
inhibition of growth at 10 µM (SR): 49%
